# Laboratory results taken from ChEMBL document CHEMBL4665843, “Automated Design of Macrocycles for Therapeutic Applications: From Small Molecules to Peptides and Proteins” (J Med Chem, 2020).
# Residues, ends and D or L forms follow the SMILES beside them.
# How the values were obtained:
# [1] = molecular target: Glucagon-like peptide 1 receptor (Homo sapiens, UniProt P43220); assay: Agonist activity at human GLP-1 receptor expressed in HEK293 cells assessed as induction of cAMP accumulation incubated for 30 mins by HTRF assay; format: functional, cell-based
# In short: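 HEK-293 cells stably expressing human receptor, grown in DMEM/10% FBS, frozen, thawed and washed in HBSS/20 mM HEPES/0.1% HSA; resuspended with 2 mM IBMX. 5000 cells/well incubated with peptide 30 min at room temperature; cAMP by HTRF kit, 1 h with reagents in lysis buffer, 665/620 nm fluorescence ratio.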
# Glucagon receptor = Glucagon receptor (Homo sapiens, UniProt P47871); assay: Agonist activity at human glucagon receptor expressed in HEK293 cells assessed as induction of cAMP accumulation incubated for 30 mins by HTRF assay; format: functional, cell-based
# Glucagon receptor, sequence (P47871 whole entry): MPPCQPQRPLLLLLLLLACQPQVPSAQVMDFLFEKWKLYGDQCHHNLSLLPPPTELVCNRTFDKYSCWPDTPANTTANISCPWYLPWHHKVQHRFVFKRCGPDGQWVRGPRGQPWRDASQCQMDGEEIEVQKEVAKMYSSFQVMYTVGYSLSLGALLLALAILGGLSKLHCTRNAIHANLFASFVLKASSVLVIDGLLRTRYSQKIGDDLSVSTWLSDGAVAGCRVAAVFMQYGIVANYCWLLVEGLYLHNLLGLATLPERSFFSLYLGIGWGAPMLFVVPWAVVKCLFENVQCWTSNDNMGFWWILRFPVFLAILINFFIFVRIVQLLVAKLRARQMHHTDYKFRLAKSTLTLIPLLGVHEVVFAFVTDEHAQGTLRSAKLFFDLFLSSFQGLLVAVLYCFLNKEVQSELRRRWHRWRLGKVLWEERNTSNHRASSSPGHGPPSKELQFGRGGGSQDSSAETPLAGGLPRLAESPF
# Glucagon-like peptide 1 receptor, sequence (P43220 whole entry): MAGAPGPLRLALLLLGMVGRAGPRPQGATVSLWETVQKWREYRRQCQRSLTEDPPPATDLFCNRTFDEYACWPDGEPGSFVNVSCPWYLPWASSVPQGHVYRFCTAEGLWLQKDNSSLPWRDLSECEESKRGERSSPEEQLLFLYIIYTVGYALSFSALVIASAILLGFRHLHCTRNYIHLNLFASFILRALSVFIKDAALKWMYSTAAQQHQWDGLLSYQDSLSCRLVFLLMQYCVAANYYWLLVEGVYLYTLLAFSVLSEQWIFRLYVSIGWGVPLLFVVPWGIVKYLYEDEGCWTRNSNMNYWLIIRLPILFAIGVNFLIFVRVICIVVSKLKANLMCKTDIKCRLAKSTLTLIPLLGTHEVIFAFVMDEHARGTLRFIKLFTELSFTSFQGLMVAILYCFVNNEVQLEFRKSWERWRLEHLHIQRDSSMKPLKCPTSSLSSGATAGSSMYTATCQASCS
Structure (SMILES),EC50 [1],EC50 (Glucagon receptor)
CC[C@H](C)[C@H](NC(=O)[C@H](Cc1ccccc1)NC(=O)[C@H](CC(=O)O)NC(=O)[C@@H]1CCC(=O)NCCCC[C@H](NC(=O)[C@H](CC(=O)O)NC(=O)[C@H](CCSC)NC(=O)[C@H](CCC(N)=O)NC(=O)[C@H](CCCCN)NC(=O)[C@H](CO)NC(=O)[C@H](CC(C)C)NC(=O)[C@H](CC(=O)O)NC(=O)[C@H](CO)NC(=O)[C@@H](NC(=O)[C@H](Cc2ccccc2)NC(=O)[C@@H](NC(=O)CNC(=O)[C@H](CCC(N)=O)NC(=O)[C@@H](CO)NC(=O)[C@@H](N)Cc2cnc[nH]2)[C@@H](C)O)[C@@H](C)O)C(=O)N[C@@H](CCCNC(=N)N)C(=O)N[C@@H](CCCNC(=N)N)C(=O)N[C@@H](C)C(=O)N1)C(=O)N[C@@H](CCC(=O)O)C(=O)N[C@@H](Cc1c[nH]c2ccccc12)C(=O)N[C@@H](CC(C)C)C(=O)N[C@@H](CCCCN)C(=O)N[C@@H](CC(N)=O)C(=O)NCC(=O)NCC(=O)N1CCC[C@H]1C(=O)N[C@@H](CO)C(=O)N[C@@H](CO)C(=O)NCC(=O)N[C@@H](C)C(=O)N1CCC[C@H]1C(=O)N1CCC[C@H]1C(=O)N1CCC[C@H]1C(=O)N[C@@H](CO)C(N)=O,6.4 pM,7.8 pM
CC[C@H](C)[C@H](NC(=O)[C@H](Cc1ccccc1)NC(=O)[C@H](CC(=O)O)NC(=O)[C@H](CCC(N)=O)NC(=O)[C@H](C)NC(=O)[C@]1(C)CCC/C=C/CCC[C@](C)(NC(=O)[C@H](CCC(N)=O)NC(=O)[C@H](CCCCN)NC(=O)[C@H](CO)NC(=O)[C@H](CC(C)C)NC(=O)[C@H](CC(=O)O)NC(=O)[C@H](CO)NC(=O)[C@@H](NC(=O)[C@H](Cc2ccccc2)NC(=O)[C@@H](NC(=O)CNC(=O)[C@H](CCC(N)=O)NC(=O)[C@H](CO)NC(=O)[C@@H](N)Cc2cnc[nH]2)[C@@H](C)O)[C@@H](C)O)C(=O)N[C@@H](CC(=O)O)C(=O)N[C@@H](CO)C(=O)N[C@@H](CCCNC(=N)N)C(=O)N1)C(=O)N[C@@H](CCC(=O)O)C(=O)N[C@@H](Cc1c[nH]c2ccccc12)C(=O)N[C@@H](CC(C)C)C(=O)N[C@@H](CCCCN)C(=O)N[C@@H](CC(N)=O)C(=O)NCC(=O)NCC(=O)N1CCC[C@H]1C(=O)N[C@@H](CO)C(=O)N[C@@H](CO)C(=O)NCC(=O)N[C@@H](C)C(=O)N1CCC[C@H]1C(=O)N1CCC[C@H]1C(=O)N1CCC[C@H]1C(=O)N[C@@H](CO)C(N)=O,0.4 pM,369 pM
CC[C@H](C)[C@H](NC(=O)[C@H](Cc1ccccc1)NC(=O)[C@H](CC(=O)O)NC(=O)[C@H](CCC(N)=O)NC(=O)[C@H](C)NC(=O)[C@H](CCCNC(=N)N)NC(=O)[C@H](CCCNC(=N)N)NC(=O)[C@H](CO)NC(=O)[C@H](CC(=O)O)NC(=O)[C@H](CCSC)NC(=O)[C@H](CCC(N)=O)NC(=O)[C@H](CCCCN)NC(=O)[C@H](CO)NC(=O)[C@H](CC(C)C)NC(=O)[C@H](CC(=O)O)NC(=O)[C@H](CO)NC(=O)[C@@H](NC(=O)[C@H](Cc1ccccc1)NC(=O)[C@@H](NC(=O)CNC(=O)[C@H](CCC(N)=O)NC(=O)[C@@H](CO)NC(=O)[C@@H](N)Cc1cnc[nH]1)[C@@H](C)O)[C@@H](C)O)C(=O)N[C@@H](CCC(=O)O)C(=O)N[C@@H](Cc1c[nH]c2ccccc12)C(=O)N[C@@H](CC(C)C)C(=O)N[C@@H](CCCCN)C(=O)N[C@H]1CCCCNC(=O)CC[C@@H](C(=O)NCC(=O)N[C@@H](C)C(=O)N2CCC[C@H]2C(=O)N2CCC[C@H]2C(=O)N2CCC[C@H]2C(=O)N[C@@H](CO)C(N)=O)NC(=O)[C@H](CO)NC(=O)[C@@H]2CCCN2C(=O)CNC(=O)CNC1=O,8.13 pM,59.6 pM
CC[C@H](C)[C@H](NC(=O)[C@H](Cc1ccccc1)NC(=O)[C@H](CC(=O)O)NC(=O)[C@H](CCC(N)=O)NC(=O)[C@H](C)NC(=O)[C@H](CCCNC(=N)N)NC(=O)[C@H](CCCNC(=N)N)NC(=O)[C@H](CO)NC(=O)[C@H](CC(=O)O)NC(=O)[C@H](CCSC)NC(=O)[C@H](CCC(N)=O)NC(=O)[C@H](CCCCN)NC(=O)[C@H](CO)NC(=O)[C@H](CC(C)C)NC(=O)[C@H](CC(=O)O)NC(=O)[C@H](CO)NC(=O)[C@@H](NC(=O)[C@H](Cc1ccccc1)NC(=O)[C@@H](NC(=O)CNC(=O)[C@H](CCC(N)=O)NC(=O)[C@H](CO)NC(=O)[C@@H](N)Cc1cnc[nH]1)[C@@H](C)O)[C@@H](C)O)C(=O)N[C@@H](CCC(=O)O)C(=O)N[C@@H](Cc1c[nH]c2ccccc12)C(=O)N[C@@H](CC(C)C)C(=O)N[C@@H](CCCCN)C(=O)N[C@@H](CC(N)=O)C(=O)NCC(=O)NCC(=O)N1CCC[C@H]1C(=O)N[C@@H](CO)C(=O)N[C@@H](CO)C(=O)NCC(=O)N[C@@H](C)C(=O)N1CCC[C@H]1C(=O)N1CCC[C@H]1C(=O)N1CCC[C@H]1C(=O)N[C@@H](CO)C(N)=O,18.3 pM,28.6 pM
"CC[C@H](C)[C@@H]1NC(=O)[C@H](Cc2ccccc2)NC(=O)[C@@H](NC(=O)[C@H](CCC(N)=O)NC(=O)[C@H](C)NC(=O)[C@H](CCCNC(=N)N)NC(=O)[C@H](CCCNC(=N)N)NC(=O)[C@H](CO)NC(=O)[C@H](CC(=O)O)NC(=O)[C@H](CCSC)NC(=O)[C@H](CCC(N)=O)NC(=O)[C@H](CCCCN)NC(=O)[C@H](CO)NC(=O)[C@H](CC(C)C)NC(=O)[C@H](CC(=O)O)NC(=O)[C@H](CO)NC(=O)[C@@H](NC(=O)[C@H](Cc2ccccc2)NC(=O)[C@@H](NC(=O)CNC(=O)[C@H](CCC(N)=O)NC(=O)[C@H](CO)NC(=O)[C@@H](N)Cc2cnc[nH]2)[C@@H](C)O)[C@@H](C)O)CSCc2cccc(c2)CSC[C@@H](C(=O)N2CCC[C@H]2C(=O)N2CCC[C@H]2C(=O)N2CCC[C@H]2C(=O)N[C@@H](CO)C(N)=O)NC(=O)CNC(=O)[C@H](CO)NC(=O)[C@H](CO)NC(=O)[C@@H]2CCCN2C(=O)CNC(=O)CNC(=O)[C@H](CC(N)=O)NC(=O)[C@H](CCCCN)NC(=O)[C@H](CC(C)C)NC(=O)[C@H](Cc2c[nH]c3ccccc23)NC(=O)[C@H](CCC(=O)O)NC1=O (HELM PEPTIDE1{H.S.Q.G.T.F.T.S.D.L.S.K.Q.M.D.S.R.R.A.Q.C.F.I.E.W.L.K.N.G.G.P.S.S.G.C.P.P.P.S.[am]}|CHEM1{[c1cc(C[*:1])cc(C[*:2])c1]}$PEPTIDE1,CHEM1,21:R3-1:R1|PEPTIDE1,CHEM1,35:R3-1:R2$$$V2.0)",24.9 pM,–
CC[C@H](C)[C@H](NC(=O)[C@H](Cc1ccccc1)NC(=O)[C@H](CC(=O)O)NC(=O)[C@H](CCC(N)=O)NC(=O)[C@H](C)NC(=O)[C@H](CCCNC(=N)N)NC(=O)[C@H](CCCNC(=N)N)NC(=O)[C@H](CO)NC(=O)[C@H](CC(=O)O)NC(=O)[C@H](CCSC)NC(=O)[C@H](CCC(N)=O)NC(=O)[C@H](CCCCN)NC(=O)[C@H](CO)NC(=O)[C@H](CC(C)C)NC(=O)[C@H](CC(=O)O)NC(=O)[C@H](CO)NC(=O)[C@@H](NC(=O)[C@H](Cc1ccccc1)NC(=O)[C@@H](NC(=O)CNC(=O)[C@H](CCC(N)=O)NC(=O)[C@@H](CO)NC(=O)[C@@H](N)Cc1cnc[nH]1)[C@@H](C)O)[C@@H](C)O)C(=O)N[C@@H](CCC(=O)O)C(=O)N[C@@H](Cc1c[nH]c2ccccc12)C(=O)N[C@@H](CC(C)C)C(=O)N[C@@H](CCCCN)C(=O)N[C@@H](CC(N)=O)C(=O)NCC(=O)NCC(=O)N1CCC[C@H]1C(=O)N[C@@H](CO)C(=O)N[C@@H](CO)C(=O)NCC(=O)N[C@@H](C)C(=O)N1CCC[C@H]1C(=O)N1CCC[C@H]1C(=O)N1CCC[C@H]1C(=O)N[C@@H](CO)C(N)=O,75.4 pM,122 pM
"CC[C@H](C)[C@H](NC(=O)[C@H](Cc1ccccc1)NC(=O)[C@H](CC(=O)O)NC(=O)[C@H](CCC(N)=O)NC(=O)[C@H](C)NC(=O)[C@H](CCCNC(=N)N)NC(=O)[C@H](CCCNC(=N)N)NC(=O)[C@H](CO)NC(=O)[C@H](CC(=O)O)NC(=O)[C@@H]1CCC(=O)NCCCC[C@H](NC(=O)[C@H](CC(=O)O)NC(=O)[C@H](CO)NC(=O)[C@@H](NC(=O)[C@H](Cc2ccccc2)NC(=O)[C@@H](NC(=O)CNC(=O)[C@H](CCC(N)=O)NC(=O)[C@H](CO)NC(=O)[C@@H](N)Cc2cnc[nH]2)[C@@H](C)O)[C@@H](C)O)C(=O)N[C@@H](CO)C(=O)N[C@@H](CCCCN)C(=O)N[C@@H](CCC(N)=O)C(=O)N1)C(=O)N[C@@H](CCC(=O)O)C(=O)N[C@@H](Cc1c[nH]c2ccccc12)C(=O)N[C@@H](CC(C)C)C(=O)N[C@@H](CCCCN)C(=O)N[C@@H](CC(N)=O)C(=O)NCC(=O)NCC(=O)N1CCC[C@H]1C(=O)N[C@@H](CO)C(=O)N[C@@H](CO)C(=O)NCC(=O)N[C@@H](C)C(=O)N1CCC[C@H]1C(=O)N1CCC[C@H]1C(=O)N1CCC[C@H]1C(=O)N[C@@H](CO)C(N)=O (HELM PEPTIDE1{H.S.Q.G.T.F.T.S.D.K.S.K.Q.E.D.S.R.R.A.Q.D.F.I.E.W.L.K.N.G.G.P.S.S.G.A.P.P.P.S.[am]}$PEPTIDE1,PEPTIDE1,10:R3-14:R3$$$V2.0)",47.5 pM,–
CC[C@H](C)[C@H](NC(=O)[C@H](Cc1ccccc1)NC(=O)[C@H](CC(=O)O)NC(=O)[C@H](CCC(N)=O)NC(=O)[C@H](C)NC(=O)[C@]1(C)CCC/C=C\CCC[C@](C)(NC(=O)[C@H](CCC(N)=O)NC(=O)[C@H](CCCCN)NC(=O)[C@H](CO)NC(=O)[C@H](CC(C)C)NC(=O)[C@H](CC(=O)O)NC(=O)[C@H](CO)NC(=O)[C@@H](NC(=O)[C@H](Cc2ccccc2)NC(=O)[C@@H](NC(=O)CNC(=O)[C@H](CCC(N)=O)NC(=O)[C@@H](CO)NC(=O)[C@@H](N)Cc2cnc[nH]2)[C@@H](C)O)[C@@H](C)O)C(=O)N[C@@H](CC(=O)O)C(=O)N[C@@H](CO)C(=O)N[C@@H](CCCNC(=N)N)C(=O)N1)C(=O)N[C@@H](CCC(=O)O)C(=O)N[C@@H](Cc1c[nH]c2ccccc12)C(=O)N[C@@H](CC(C)C)C(=O)N[C@@H](CCCCN)C(=O)N[C@@H](CC(N)=O)C(=O)NCC(=O)NCC(=O)N1CCC[C@H]1C(=O)N[C@@H](CO)C(=O)N[C@@H](CO)C(=O)NCC(=O)N[C@@H](C)C(=O)N1CCC[C@H]1C(=O)N1CCC[C@H]1C(=O)N1CCC[C@H]1C(=O)N[C@@H](CO)C(N)=O,1.2 pM,8430 pM
